# ChEMBL document CHEMBL2034936, “Discovery and extensive in vitro evaluations of NK-HDAC-1: a chiral histone deacetylase inhibitor as a promising lead” (J Med Chem, 2012)
# Key:
# A498 = experiment: cells; assay type: functional; conditions: Homo sapiens, A498, 72 h
# [1] = Solubility in pH 7.4 PBS buffer; assay type: physicochemical
# MDA-MB-435 = experiment: cells; assay type: functional; conditions: Homo sapiens, MDA-MB-435, 72 h
# SK-OV-3 = experiment: cells; assay type: functional; conditions: Homo sapiens, SK-OV-3, 72 h
# [2] = Half life in mouse liver microsomes; assay type: ADME, Microsome
# 786-0 = experiment: cells; assay type: functional; conditions: Homo sapiens, 786-0, 72 h
# SR = experiment: Growth inhibition of human SR cells after 72 hrs by MTS assay; assay type: functional
# NCI-H522 = experiment: cells; assay type: functional; conditions: Homo sapiens, NCI-H522, 72 h
# in vitro = conditions: human, MCF10A cells
# Histone deacetylase = experiment: Inhibition of HDAC in human HeLa cell nuclear extracts using Ac-Arg-Gly-Lys(Ac)-AMC substrate by fluorimetry; assay type: protein assay
# SK-MEL-5 = experiment: cells; assay type: functional; conditions: Homo sapiens, SK-MEL-5, 72 h
# UACC-257 = experiment: cells; assay type: functional; conditions: Homo sapiens, UACC-257, 72 h
# CCRF-CEM = experiment: Growth inhibition of human CCRF-CEM cells after 72 hrs by MTS assay; assay type: functional
# SF-295 = experiment: cells; assay type: functional; conditions: Homo sapiens, SF-295, 72 h
# IGROV-1 = experiment: cells; assay type: functional; conditions: Homo sapiens, IGROV-1, 72 h
# SK-MEL-28 = experiment: cells; assay type: functional; conditions: Homo sapiens, SK-MEL-28, 72 h
# RXF 393 = experiment: cells; assay type: functional; conditions: Homo sapiens, RXF 393, 72 h
# SNB-19 = experiment: cells; assay type: functional; conditions: Homo sapiens, SNB-19, 72 h
# KM12 = experiment: cells; assay type: functional; conditions: Homo sapiens, KM12, 72 h
# MOLT-4 = experiment: Growth inhibition of human MOLT4 cells after 72 hrs by MTS assay; assay type: functional; conditions: MOLT-4, 72 h
# HOP-92 = experiment: cells; assay type: functional; conditions: Homo sapiens, HOP-92, 72 h
# [3] = target: Histone deacetylase (Homo sapiens) (UniProt Q13547+O15379+Q9UBN7+Q92769+Q9UQL6+Q8WUI4+Q9BY41+Q96DB2+P56524+Q9UKV0+Q969S8); experiment: Inhibition of HDAC in human MDA-MB-231 cells assessed as stimulation of histone H3 acetylation at 0.5 uM by Western blot; assay type: cell-based; conditions: TDE = time-dependent effect
# In short: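 Time course in MDA-MB-231 cells at 0.5 μM, sampled from 3 h up to 24 h. Lysed in RIPA (pH 7.5, protease and phosphatase inhibitors) at 4 °C, then 60 μg protein run on SDS-PAGE. Western blot with anti-acetyl-histone H3 and ECL detection.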
# [4] = Half life in mouse plasma; assay type: ADME, cell-free
compound,measurement,setting,value
CC(C)[C@@H](c1nc2ccccc2o1)n1cc(/C=C/C(=O)NO)nn1,GI50,A498,180 nM
same,solubility,[1],20 µg/mL
same,GI50,MDA-MB-435,91 nM
same,GI50,SK-OV-3,140 nM
same,half-life,[2],195 min
same,GI50,786-0,170 nM
same,GI50,SR,90 nM
same,GI50,NCI-H522,13 nM
same,GI50 at 48 h,in vitro,1600 nM
same,IC50,Histone deacetylase,7 nM
same,GI50,SK-MEL-5,100 nM
same,GI50,UACC-257,88 nM
same,GI50,CCRF-CEM,110 nM
same,GI50,SF-295,120 nM
same,GI50,IGROV-1,56 nM
same,GI50,SK-MEL-28,220 nM
same,GI50,RXF 393,180 nM
same,GI50,SNB-19,430 nM
same,GI50,KM12,230 nM
same,GI50,MOLT-4,72 nM
same,GI50,HOP-92,10 nM
same,inhibition,[3],tde
same,half-life,[4],1920 min
